Assay results reported in ChEMBL document CHEMBL1141594, “Synthesis, radiosynthesis, and biological evaluation of new proteasome inhibitors in a tumor targeting approach” (J Med Chem, 2008).
Residues, ends and D or L forms follow the SMILES beside them. *: point of attachment. Cbz = O=C(OCc1ccccc1)*

Columns and labels:
B16 = assay: Growth inhibition of mouse B16 cells after 48 hrs; type: functional, cell-based; conditions: B16, 48 h
Summary of the method: (§1)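 DMEM with 10% fetal calf serum, monolayer culture. 5 × 10³ cells/well seeded and left 24 h at 37 °C, 5% CO₂, humidified. Exposed 48 h to increasing concentrations. Growth measured with Hoechst 33342 dye. IC₅₀ is the mean ± SD of three independent experiments, each in triplicate. Compounds tested as hydrochloride salts.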

[1] = Growth inhibition of human IPC227F cells after 48 hrs; type: functional; summary of the method: as §1
[2] = Biodistribution in liver of C57/BL6 mouse bearing B16 cells at 0.07 uM, iv; type: ADME, organism-based, C57Bl/6; conditions: read-out: Drug uptake
Summary of the method: (§2)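 ¹²⁵I-labelled compound given to C57Bl/6J mice with subcutaneous B16 melanoma. Organs and tissues sampled at 15 min, 30 min, 1 h, 3 h and 6 h post-injection. Radioactivity expressed as % injected dose per unit organ mass. Feces and urine collected over 72 h for elimination.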

[3] = Biodistribution in tumor of C57/BL6 mouse bearing B16 cells at 0.07 uM, iv after 15 mins; type: ADME, organism-based, C57Bl/6, Neoplasm; conditions: read-out: Drug uptake; summary of the method: as §2
[4] = Biodistribution in tumor of C57/BL6 mouse bearing B16 cells assessed as remaining drug level at 0.07 uM, iv after 3 hrs; type: ADME, organism-based, C57Bl/6, Neoplasm; conditions: read-out: Drug uptake; summary of the method: as §2
[5] = Biodistribution in lung of C57/BL6 mouse bearing B16 cells at 0.07 uM, iv; type: ADME, organism-based, C57Bl/6; conditions: read-out: Drug uptake; summary of the method: as §2
[6] = Biodistribution in kidney of C57/BL6 mouse bearing B16 cells at 0.07 uM, iv; type: ADME, organism-based, C57Bl/6; conditions: read-out: Drug uptake; summary of the method: as §2
[7] = Ratio of biodistribution in tumor to blood in C57/BL6 mouse bearing mouse B16 cells; type: ADME, organism-based, C57Bl/6
Mus musculus = assay: Drug metabolism in C57/BL6 mouse bearing B16 cells assessed as elimation in faeces and urine at 0.07 uM, iv after 72 hrs; type: ADME, organism-based, C57Bl/6; conditions: in vivo; summary of the method: as §2
[8] = Biodistribution in tumor of C57/BL6 mouse bearing B16 cells assessed as remaining drug level at 0.07 uM, iv after 6 hrs; type: ADME, organism-based, C57Bl/6, Neoplasm; conditions: read-out: Drug uptake; summary of the method: as §2

Compound | IC50 (B16) [nM] | tissue uptake at 0.07 µM [2] [%ID/g] | IC50 [1] [nM] | also measured
CCN(CC)CCNC(=O)c1ccc(C(=O)N[C@@H](CC(C)C)C(=O)N[C@@H](CC(C)C)C(=O)N[C@H](C=O)CC(C)C)c(I)c1 | 1790 |  | 3580 | 
CCN(CC)CCNC(=O)c1ccc(C(=O)N[C@@H](CC(C)C)C(=O)N[C@@H](CC(C)C)C(=O)N[C@H](C=O)CC(C)C)cc1 | 1300 | 5.95 | 640 | 
CCN(CC)CCNC(=O)c1ccc(C(=O)N[C@@H](CC(C)C)C(=O)N[C@@H](CC(C)C)C(=O)N[C@H](C=O)CC(C)C)c(/N=N/N2CCCC2)c1 | 20 |  | 180 | 
CC(C)C[C@@H](C=O)NC(=O)[C@H](CC(C)C)NC(=O)[C@H](CC(C)C)NC(=O)OCc1ccccc1 (Cbz-Leu-Leu-Leu-aldehyde) | 42 |  | 77 | 

More lines, main results first:

IC50 (B16) [nM] | tissue uptake at 0.07 µM [2] [%ID/g] | Compound | IC50 [1] [nM] | also measured
530 |  | CCN(CC)CCNC(=O)c1ccc(C(=O)N[C@@H](CC(C)C)C(=O)N[C@@H](CC(C)C)C(=O)N[C@H](C=O)CC(C)C)c(NNN2CCCC2)c1 | 1850 | 
 | 8.9 | CCN(CC)CCNC(=O)c1ccc(C(=O)N[C@@H](CC(C)C)C(=O)N[C@@H](CC(C)C)C(=O)N[C@H](C=O)CC(C)C)c([125I])c1.Cl |  | tissue uptake at 0.25 h, 0.07 µM [3]: 2.7 %ID/g; tissue uptake at 3 h, 0.07 µM [4]: 1.2 %ID/g; tissue uptake at 0.07 µM [5]: 16.3 %ID/g; tissue uptake at 0.07 µM [6]: 4.9 %ID/g; Kp [7]: ≥ 1; Activity (Mus musculus): 87%; tissue uptake at 6 h, 0.07 µM [8]: 1.2 %ID/g
